Measured values as given in ChEMBL document CHEMBL3351863, “Optimization of 2-phenyl-pyrimidine-4-carboxamides towards potent, orally bioavailable and selective P2Y(12) antagonists for inhibition of platelet aggregation” (Bioorg Med Chem Lett, 2014).
Values belong to the compound of their own block, whether it stands above or below them. Active and inactive are the calls of the source. No cut-off for these calls is given here.

Key:
[1] = target: T1, P2X purinoceptor 3 (Homo sapiens) (UniProt P56373); assay: Antagonist activity against P2X3 (unknown origin)
T1 sequence (whole entry): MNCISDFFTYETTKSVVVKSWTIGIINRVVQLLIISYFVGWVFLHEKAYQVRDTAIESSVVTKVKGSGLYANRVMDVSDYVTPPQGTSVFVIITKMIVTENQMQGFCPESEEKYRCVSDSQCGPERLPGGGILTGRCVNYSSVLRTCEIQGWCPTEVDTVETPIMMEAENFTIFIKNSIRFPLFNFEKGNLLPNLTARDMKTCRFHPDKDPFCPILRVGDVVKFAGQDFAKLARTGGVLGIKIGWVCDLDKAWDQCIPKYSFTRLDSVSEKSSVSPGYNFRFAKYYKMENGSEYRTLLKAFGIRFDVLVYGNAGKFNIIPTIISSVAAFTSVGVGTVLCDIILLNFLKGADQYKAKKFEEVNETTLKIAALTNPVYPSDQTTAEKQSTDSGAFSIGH

[2] = target: P2Y purinoceptor 2 (Homo sapiens) (UniProt P41231); assay: Antagonist activity against P2Y2 (unknown origin) assessed as inhibition of agonist binding up to 10 uM
Sequence of P2Y purinoceptor 2 (Homo sapiens) (P41231 whole entry): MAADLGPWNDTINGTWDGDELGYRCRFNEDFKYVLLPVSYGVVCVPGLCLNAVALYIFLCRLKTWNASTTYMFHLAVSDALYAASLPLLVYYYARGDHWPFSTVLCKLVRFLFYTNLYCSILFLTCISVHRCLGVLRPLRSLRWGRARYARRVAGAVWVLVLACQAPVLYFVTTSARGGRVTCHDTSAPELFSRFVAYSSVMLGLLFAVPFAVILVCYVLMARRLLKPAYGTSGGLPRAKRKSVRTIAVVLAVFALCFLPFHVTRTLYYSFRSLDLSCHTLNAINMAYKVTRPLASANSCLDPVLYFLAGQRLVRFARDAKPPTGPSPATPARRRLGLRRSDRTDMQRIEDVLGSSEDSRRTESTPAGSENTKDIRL

[3] = target: P2Y purinoceptor 6 (Homo sapiens) (UniProt Q15077); assay: Antagonist activity against P2Y6 (unknown origin) assessed as inhibition of agonist binding up to 10 uM
Sequence of P2Y purinoceptor 6 (Homo sapiens) (Q15077 whole entry): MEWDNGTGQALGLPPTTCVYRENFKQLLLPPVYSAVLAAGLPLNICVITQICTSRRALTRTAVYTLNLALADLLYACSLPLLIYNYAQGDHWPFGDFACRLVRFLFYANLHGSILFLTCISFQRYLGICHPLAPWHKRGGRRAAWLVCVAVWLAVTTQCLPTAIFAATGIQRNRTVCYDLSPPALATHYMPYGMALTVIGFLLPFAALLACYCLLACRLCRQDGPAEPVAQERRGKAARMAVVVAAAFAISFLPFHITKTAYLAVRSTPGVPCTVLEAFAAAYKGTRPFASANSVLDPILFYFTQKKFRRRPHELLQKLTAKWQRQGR

[4] = target: T2, P2X purinoceptor 4 (Homo sapiens) (UniProt Q99571); assay: Antagonist activity against P2X4 (unknown origin)
T2 sequence (whole entry): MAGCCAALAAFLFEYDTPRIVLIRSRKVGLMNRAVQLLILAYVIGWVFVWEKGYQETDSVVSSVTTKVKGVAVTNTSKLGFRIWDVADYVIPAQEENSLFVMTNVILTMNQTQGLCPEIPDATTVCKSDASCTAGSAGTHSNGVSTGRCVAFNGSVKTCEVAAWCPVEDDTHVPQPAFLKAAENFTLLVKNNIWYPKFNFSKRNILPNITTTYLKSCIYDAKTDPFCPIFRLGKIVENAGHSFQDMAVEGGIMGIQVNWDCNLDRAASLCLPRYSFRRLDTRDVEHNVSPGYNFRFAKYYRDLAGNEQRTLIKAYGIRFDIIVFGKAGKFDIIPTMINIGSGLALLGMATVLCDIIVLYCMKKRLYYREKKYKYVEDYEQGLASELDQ

[5] = target: T3, P2Y purinoceptor 13 (Homo sapiens) (UniProt Q9BPV8); assay: Antagonist activity against P2Y13 (unknown origin) assessed as inhibition of agonist binding up to 10 uM
T3 sequence (whole entry): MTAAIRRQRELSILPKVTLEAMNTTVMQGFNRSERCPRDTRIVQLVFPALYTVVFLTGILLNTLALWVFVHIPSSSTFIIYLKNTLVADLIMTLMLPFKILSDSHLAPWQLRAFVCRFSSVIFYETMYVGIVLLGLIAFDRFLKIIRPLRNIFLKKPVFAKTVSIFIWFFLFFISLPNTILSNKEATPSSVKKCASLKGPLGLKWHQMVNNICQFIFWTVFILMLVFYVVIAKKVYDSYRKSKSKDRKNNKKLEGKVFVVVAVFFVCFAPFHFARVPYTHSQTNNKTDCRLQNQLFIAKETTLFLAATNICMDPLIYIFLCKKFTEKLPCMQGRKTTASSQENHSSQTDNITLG

[6] = target: P2Y purinoceptor 1 (Homo sapiens) (UniProt P47900); assay: Antagonist activity against P2Y1 (unknown origin) assessed as inhibition of agonist binding up to 10 uM
Sequence of P2Y purinoceptor 1 (Homo sapiens) (P47900 whole entry): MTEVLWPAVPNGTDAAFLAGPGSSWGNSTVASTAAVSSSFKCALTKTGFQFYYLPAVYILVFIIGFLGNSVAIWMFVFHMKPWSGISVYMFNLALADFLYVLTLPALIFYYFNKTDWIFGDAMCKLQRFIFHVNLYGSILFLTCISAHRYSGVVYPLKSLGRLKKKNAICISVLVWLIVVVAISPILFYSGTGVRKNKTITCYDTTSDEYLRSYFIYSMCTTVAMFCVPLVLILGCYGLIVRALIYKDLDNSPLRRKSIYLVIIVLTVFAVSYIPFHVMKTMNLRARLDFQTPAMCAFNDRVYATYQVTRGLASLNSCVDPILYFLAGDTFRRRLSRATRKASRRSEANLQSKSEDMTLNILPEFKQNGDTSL

[7] = target: T4, P2X purinoceptor 1 (Homo sapiens) (UniProt P51575); assay: Antagonist activity against P2X1 (unknown origin)
T4 sequence (whole entry): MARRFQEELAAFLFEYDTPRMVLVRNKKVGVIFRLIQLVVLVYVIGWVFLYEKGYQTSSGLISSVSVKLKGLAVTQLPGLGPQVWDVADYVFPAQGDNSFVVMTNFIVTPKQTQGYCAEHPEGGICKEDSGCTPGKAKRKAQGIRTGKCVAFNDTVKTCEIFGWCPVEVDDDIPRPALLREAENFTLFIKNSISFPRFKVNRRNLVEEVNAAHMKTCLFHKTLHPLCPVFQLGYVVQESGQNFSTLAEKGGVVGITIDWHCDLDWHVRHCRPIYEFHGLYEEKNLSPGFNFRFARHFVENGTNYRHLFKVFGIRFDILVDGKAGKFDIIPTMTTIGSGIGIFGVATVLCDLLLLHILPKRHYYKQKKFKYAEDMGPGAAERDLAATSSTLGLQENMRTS

[8] = target: T5, P2Y purinoceptor 11 (Homo sapiens) (UniProt Q96G91); assay: Antagonist activity against P2Y11 (unknown origin) assessed as inhibition of agonist binding up to 10 uM
T5 sequence (whole entry): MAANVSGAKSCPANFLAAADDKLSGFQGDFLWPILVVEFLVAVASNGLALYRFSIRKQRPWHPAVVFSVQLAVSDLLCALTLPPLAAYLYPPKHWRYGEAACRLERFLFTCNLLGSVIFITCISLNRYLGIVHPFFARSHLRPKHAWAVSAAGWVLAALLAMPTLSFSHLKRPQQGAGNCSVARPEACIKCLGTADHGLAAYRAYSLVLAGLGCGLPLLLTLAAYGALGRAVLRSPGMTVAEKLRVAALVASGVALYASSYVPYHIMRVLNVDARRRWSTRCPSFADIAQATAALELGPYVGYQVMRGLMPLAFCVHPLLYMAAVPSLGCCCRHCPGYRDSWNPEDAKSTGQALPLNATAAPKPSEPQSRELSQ

[9] = target: T6, P2X purinoceptor 2 (Homo sapiens) (UniProt Q9UBL9); assay: Antagonist activity against P2X2 (unknown origin)
T6 sequence (whole entry): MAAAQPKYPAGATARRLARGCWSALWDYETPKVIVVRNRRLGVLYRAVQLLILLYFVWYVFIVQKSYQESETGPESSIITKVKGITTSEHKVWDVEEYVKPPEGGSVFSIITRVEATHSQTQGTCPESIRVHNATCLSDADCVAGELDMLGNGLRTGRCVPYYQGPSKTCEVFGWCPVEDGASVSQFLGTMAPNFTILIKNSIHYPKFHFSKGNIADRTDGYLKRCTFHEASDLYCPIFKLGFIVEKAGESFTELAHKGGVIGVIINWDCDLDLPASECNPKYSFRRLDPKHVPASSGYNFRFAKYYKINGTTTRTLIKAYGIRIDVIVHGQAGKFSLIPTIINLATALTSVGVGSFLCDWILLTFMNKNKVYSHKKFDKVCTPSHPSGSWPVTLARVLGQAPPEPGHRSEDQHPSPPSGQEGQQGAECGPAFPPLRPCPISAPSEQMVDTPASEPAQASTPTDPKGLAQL

[10] = target: T7, P2X purinoceptor 7 (Homo sapiens) (UniProt Q99572); assay: Antagonist activity against P2X7 (unknown origin)
T7 sequence (whole entry): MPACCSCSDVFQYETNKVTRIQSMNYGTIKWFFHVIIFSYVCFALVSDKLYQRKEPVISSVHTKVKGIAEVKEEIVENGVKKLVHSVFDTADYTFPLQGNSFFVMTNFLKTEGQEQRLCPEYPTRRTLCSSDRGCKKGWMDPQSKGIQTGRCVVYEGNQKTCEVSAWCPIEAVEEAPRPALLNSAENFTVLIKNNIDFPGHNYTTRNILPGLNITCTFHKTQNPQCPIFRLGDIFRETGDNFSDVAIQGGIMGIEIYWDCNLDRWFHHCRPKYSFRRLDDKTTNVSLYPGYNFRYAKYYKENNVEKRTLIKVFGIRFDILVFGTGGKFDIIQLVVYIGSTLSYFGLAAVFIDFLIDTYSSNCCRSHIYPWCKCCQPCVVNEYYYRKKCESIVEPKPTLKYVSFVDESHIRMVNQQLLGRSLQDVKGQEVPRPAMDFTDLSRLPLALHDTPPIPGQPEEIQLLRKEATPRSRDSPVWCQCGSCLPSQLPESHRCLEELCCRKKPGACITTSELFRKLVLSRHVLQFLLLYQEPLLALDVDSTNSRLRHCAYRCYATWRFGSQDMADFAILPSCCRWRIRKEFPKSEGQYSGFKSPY

[11] = target: P2Y purinoceptor 4 (Homo sapiens) (UniProt P51582); assay: Antagonist activity against P2Y4 (unknown origin) assessed as inhibition of agonist binding up to 10 uM
Sequence of P2Y purinoceptor 4 (Homo sapiens) (P51582 whole entry): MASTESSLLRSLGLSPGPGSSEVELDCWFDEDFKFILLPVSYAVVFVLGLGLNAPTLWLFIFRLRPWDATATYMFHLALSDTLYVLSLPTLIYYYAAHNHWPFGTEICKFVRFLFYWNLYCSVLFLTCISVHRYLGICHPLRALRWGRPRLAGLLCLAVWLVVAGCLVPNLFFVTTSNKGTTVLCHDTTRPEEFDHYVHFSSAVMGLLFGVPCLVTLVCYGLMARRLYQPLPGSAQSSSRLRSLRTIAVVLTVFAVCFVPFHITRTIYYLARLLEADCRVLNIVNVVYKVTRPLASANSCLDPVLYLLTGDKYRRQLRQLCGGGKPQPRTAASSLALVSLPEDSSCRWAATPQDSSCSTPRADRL

[12] = AUC in Wistar rat at 10 mg/kg, po; format: ADME, organism-based, Plasma; parameters: dose 10 mg/kg, route oral; conditions: Wistar, plasma
Summary of the method: (§1)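 Rats dosed by iv infusion at 1 mg/kg (n = 2) or orally at 10 mg/kg (n = 3); plasma levels measured, limit of quantification ca. 1 ng/mL.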

[13] = target: Cytochrome P450 2C9 (Homo sapiens, UniProt P11712); assay: Inhibition of CYP2C9 in human liver microsomes assessed as reduction in diclofenac 4'-hydroxylation; format: ADME
Sequence of Cytochrome P450 2C9 (P11712 whole entry): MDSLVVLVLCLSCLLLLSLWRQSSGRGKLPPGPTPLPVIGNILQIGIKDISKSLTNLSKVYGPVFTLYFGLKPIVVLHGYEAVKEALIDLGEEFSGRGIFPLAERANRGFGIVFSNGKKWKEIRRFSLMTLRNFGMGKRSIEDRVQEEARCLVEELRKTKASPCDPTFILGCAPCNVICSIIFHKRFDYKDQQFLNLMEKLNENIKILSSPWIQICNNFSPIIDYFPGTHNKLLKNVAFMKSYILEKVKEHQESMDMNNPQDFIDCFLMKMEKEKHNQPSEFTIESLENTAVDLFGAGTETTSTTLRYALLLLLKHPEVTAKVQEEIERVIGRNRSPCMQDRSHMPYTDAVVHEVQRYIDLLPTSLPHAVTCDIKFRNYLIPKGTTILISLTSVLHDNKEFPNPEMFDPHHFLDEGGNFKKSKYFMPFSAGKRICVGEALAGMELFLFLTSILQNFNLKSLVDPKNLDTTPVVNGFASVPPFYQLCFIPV

[14] = target: T8, Cytochrome P450 3A4 (Homo sapiens, UniProt P08684); assay: Inhibition of CYP3A4 in human liver microsomes assessed as reduction in testosterone 6beta-hydroxylation; format: ADME
T8 sequence (P08684 whole entry): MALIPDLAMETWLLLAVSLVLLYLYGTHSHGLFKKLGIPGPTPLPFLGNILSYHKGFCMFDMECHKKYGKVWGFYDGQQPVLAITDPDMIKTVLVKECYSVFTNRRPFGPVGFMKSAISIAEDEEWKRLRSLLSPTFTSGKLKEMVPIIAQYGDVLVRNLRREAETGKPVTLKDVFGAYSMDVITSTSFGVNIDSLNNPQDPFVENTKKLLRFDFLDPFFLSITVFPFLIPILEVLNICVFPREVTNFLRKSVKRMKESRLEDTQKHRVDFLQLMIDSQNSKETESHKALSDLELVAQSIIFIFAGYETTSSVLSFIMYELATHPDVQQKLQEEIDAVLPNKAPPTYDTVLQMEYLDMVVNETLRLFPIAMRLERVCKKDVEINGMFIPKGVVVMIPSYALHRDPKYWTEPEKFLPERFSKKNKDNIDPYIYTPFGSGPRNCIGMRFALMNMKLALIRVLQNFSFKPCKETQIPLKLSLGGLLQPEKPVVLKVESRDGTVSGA

[15] = Cmax in Wistar rat at 10 mg/kg, po; format: ADME, organism-based; parameters: dose 10 mg/kg, route oral; conditions: Wistar, in vivo; summary of the method: as §1
[16] = target: T8, Cytochrome P450 3A4; assay: Inhibition of CYP3A4 in human liver microsomes assessed as reduction in midazolam 1'-hydroxylation; format: ADME
[17] = target: Voltage-gated inwardly rectifying potassium channel KCNH2 (Homo sapiens, UniProt Q12809); assay: Inhibition of human ERG expressed in HEK cells by patch-clamp assay; format: cell-based; conditions: hek293
Sequence of Voltage-gated inwardly rectifying potassium channel KCNH2 (Q12809 whole entry): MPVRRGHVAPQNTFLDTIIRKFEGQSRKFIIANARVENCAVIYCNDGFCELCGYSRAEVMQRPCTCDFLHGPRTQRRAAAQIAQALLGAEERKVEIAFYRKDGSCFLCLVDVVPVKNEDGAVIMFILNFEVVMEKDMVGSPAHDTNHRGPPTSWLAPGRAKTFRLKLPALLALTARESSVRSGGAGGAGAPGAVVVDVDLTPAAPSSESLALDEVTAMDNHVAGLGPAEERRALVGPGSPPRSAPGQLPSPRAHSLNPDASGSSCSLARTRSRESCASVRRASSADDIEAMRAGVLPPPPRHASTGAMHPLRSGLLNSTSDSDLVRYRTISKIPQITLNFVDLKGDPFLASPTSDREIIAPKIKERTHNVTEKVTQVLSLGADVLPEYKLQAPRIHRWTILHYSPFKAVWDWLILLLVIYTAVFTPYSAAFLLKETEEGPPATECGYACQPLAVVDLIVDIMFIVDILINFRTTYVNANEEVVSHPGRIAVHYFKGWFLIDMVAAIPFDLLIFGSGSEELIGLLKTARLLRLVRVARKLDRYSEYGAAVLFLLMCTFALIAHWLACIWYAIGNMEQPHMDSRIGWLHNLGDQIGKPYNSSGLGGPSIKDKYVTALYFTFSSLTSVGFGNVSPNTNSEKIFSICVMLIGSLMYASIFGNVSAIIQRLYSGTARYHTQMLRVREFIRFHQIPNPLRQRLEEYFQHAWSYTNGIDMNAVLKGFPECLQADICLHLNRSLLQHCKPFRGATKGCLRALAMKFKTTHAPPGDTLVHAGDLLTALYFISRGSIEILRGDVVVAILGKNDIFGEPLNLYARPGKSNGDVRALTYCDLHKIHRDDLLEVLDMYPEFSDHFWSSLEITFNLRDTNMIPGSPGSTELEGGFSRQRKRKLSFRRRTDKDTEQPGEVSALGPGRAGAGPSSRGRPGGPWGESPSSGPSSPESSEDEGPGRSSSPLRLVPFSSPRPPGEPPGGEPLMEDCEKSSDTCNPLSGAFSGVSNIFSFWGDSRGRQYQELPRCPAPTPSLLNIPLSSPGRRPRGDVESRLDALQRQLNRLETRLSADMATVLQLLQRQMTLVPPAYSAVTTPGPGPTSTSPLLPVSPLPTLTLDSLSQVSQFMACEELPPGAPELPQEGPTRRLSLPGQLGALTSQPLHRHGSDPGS

[18] = Clearance in Wistar rat at 1 mg/kg, iv; format: ADME, organism-based; parameters: dose 1 mg/kg, route intravenous; conditions: in vivo; summary of the method: as §1
[19] = test system: Liver microsome; assay: Metabolic stability assay in rat liver microsomes assessed as parent drug disappearance at 1 uM after 20 mins by HPLC and mass spectrometry method; format: ADME
[20] = target: Cytochrome P450 2D6 (Homo sapiens, UniProt P10635); assay: Inhibition of CYP2D6 in human liver microsomes assessed as reduction in dextromethorphan-O demethylation; format: ADME
Sequence of Cytochrome P450 2D6 (P10635 whole entry): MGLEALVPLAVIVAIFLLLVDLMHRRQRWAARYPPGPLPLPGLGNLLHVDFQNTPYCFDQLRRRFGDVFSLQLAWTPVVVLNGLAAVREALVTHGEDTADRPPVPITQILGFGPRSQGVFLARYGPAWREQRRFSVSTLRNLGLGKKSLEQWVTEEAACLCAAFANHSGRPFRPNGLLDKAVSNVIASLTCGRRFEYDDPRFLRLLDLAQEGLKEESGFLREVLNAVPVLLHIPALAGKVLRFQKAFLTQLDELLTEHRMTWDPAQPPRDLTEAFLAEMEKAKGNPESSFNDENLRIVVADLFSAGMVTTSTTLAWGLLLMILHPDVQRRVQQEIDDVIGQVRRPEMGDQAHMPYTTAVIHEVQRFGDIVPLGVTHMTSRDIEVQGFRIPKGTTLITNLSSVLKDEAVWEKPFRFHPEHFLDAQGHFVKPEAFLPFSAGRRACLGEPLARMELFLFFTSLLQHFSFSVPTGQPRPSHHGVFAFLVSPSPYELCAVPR

[21] = test system: Platelet; assay: Inhibition of ADP-induced platelet aggregation in human platelet rich plasma by in-vitro light transmission aggregometry assay; format: functional; conditions: Homo sapiens, Platelet, Plasma
Summary of the method: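 Human platelet-rich plasma incubated with compound, aggregation induced by 3 µM ADP and read by light transmission aggregometry; IC₅₀ derived from concentration–response curve.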

[22] = test system: Platelet; assay: Inhibition of ADP-induced platelet aggregation in human platelet rich plasma assessed as remaining activity at 100 nM by in-vitro light transmission aggregometry assay; format: functional
Summary of the method: (§2)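 Light transmission aggregometry in human platelet-rich plasma; compound incubated, aggregation triggered with 3 µM ADP; remaining activity (RA) recorded at a single compound level (1000, 500 or 100 nM).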

[23] = Potency shift, ratio of IC50 for inhibition of ADP-induced platelet aggregation in human platelet rich plasma to IC50 for displacement of [3H]-2-methyl-thio-adenosine 5'-diphosphate from human recombinant P2Y12 expressed in CHO cell membranes
[24] = Solubility in basic pH; format: physicochemical
[25] = test system: Platelet; assay: Inhibition of ADP-induced platelet aggregation in human platelet rich plasma assessed as remaining activity at 500 nM by in-vitro light transmission aggregometry assay; format: functional; summary of the method: as §2
[26] = Half life in Wistar rat at 1 mg/kg, iv or 10 mg/kg, po; format: ADME, organism-based; conditions: in vivo; summary of the method: as §1
[27] = Volume of distribution at steady state in Wistar rat at 1 mg/kg, iv or 10 mg/kg, po; format: ADME, organism-based; conditions: in vivo, read-out: Vdss; summary of the method: as §1
[28] = test system: Liver microsome; assay: Metabolic stability assay in human liver microsomes assessed as parent drug disappearance at 1 uM after 20 mins by HPLC and mass spectrometry method; format: ADME
[29] = target: P2Y purinoceptor 12 (Homo sapiens, UniProt Q9H244); assay: Displacement of [3H]-2-methyl-thio-adenosine 5'-diphosphate from human recombinant P2Y12 expressed in CHO cell membranes by scintillation counting method
Sequence of P2Y purinoceptor 12 (Q9H244 whole entry): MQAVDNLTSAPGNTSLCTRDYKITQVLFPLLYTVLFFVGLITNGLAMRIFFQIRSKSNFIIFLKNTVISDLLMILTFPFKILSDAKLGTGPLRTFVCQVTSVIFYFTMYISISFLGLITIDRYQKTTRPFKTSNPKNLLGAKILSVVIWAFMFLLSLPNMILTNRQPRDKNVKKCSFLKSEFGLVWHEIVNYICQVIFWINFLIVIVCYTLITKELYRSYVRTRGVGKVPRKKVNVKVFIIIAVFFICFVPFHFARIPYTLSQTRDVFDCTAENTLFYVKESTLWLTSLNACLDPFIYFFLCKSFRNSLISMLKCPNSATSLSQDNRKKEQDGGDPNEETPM
Summary of the method: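 CHO cells expressing recombinant P2Y₁₂ receptors, incubated with tritium-labeled 2-methyl-thio-adenosine 5'-diphosphate plus test compound; IC₅₀ from displacement curves, each point in triplicate; reference compound run with every compound set, and set re-analyzed if its IC₅₀ fell outside pre-set 95% confidence interval.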

[30] = Solubility in neutral pH; format: physicochemical
[31] = Oral bioavailability in Wistar rat at 10 mg/kg; format: ADME, organism-based; conditions: Wistar, in vivo; summary of the method: as §1

- inhibition [1]: inactive
- inhibition [2]: inactive
- inhibition [3]: inactive
- inhibition [4]: inactive
- inhibition [5]: inactive
- inhibition [6]: inactive
- inhibition [7]: inactive
- inhibition [8]: inactive
- inhibition [9]: inactive
- inhibition [10]: inactive
- inhibition [11]: inactive
Structure (SMILES): CCCCOC(=O)N1CCN(C(=O)[C@H](CCC(=O)O)NC(=O)c2cc([C@H]3C[C@@H]3COC)nc(-c3ccccc3)n2)CC1

- AUC [12]: 0.638 µM·h
- inhibition (INH) [13]: Not Active
- inhibition (INH) [14]: Not Active
- Cmax [15]: 683 nM
- inhibition (INH) [16]: Not Active
- clearance [18]: 36 mL/min/kg
- Stability [19]: Stable
- inhibition (INH) [20]: Not Active
- IC50 [21]: 32 nM
- solubility [24]: soluble
- half-life [26]: 37.8 min
- Vd [27]: 1.8 L/kg
- Stability [28]: Stable
- IC50 [29]: 16 nM
- solubility [30]: soluble
- bioavailability [31]: 8%
Structure (SMILES): CCOC(=O)N1CCN(C(=O)[C@H](CCC(=O)O)NC(=O)c2cc(N3CC[C@H](OC)C3)nc(-c3ccccc3)n2)CC1
- inhibition (INH) [17]: Not Active
- Activity [22]: <70%
- Ratio IC50 [23]: 2
- Activity [25]: <30%
